According to article PMC3448962 (Biochemical pharmacology, 2012):
Where two headings read alike, the source gives them in different places. Values belong to the compound of their own block, whether it stands above or below them. Where a SMILES comes first, the peptide text is derived from it. Bridges are numbered along the chain shown (N, C = ends). [ ]: non-standard residue; d: D form. The star is where a group is joined. X1 = CC[C@H](C)CCCCC(=O)*; Dab = NCC[C@H](N)C(=O)O

Legend:
human AGP [1] = test: Isothermal titration calorimetry; assay type: binding; settings: for Kd: 25 °C
Method in brief: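 Human AGP (63 μM) in 20 mM HEPES pH 7.0, degassed, was titrated with 80 × 3-μL injections of 10–13 mM test compound at 240-s intervals, stirred at 307 rpm. Runs were at 37 °C, with one compound also at 15, 20, 25 and 30 °C. Delipidation was on lipidex 1000 in 20 mM HEPES pH 7.4 at 37 °C. Heat of dilution was subtracted, and n and ΔH came from a one-set-of-sites fit.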

[2] = human plasma; equilibrium dialysis; cited from earlier work
[3] = cited from earlier work
human AGP [4] = test: Surface plasmon resonance; assay type: binding; settings: for SPR binding response at single concentrations: 100 μM and 300 μM of each compound
Method in brief: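 AGP was thiol-coupled (PDEA/EDC, MES pH 5.0) to a CM5 chip at 5000 RU, with PBS pH 7.4 running buffer at 25 °C. Compound series were 3-fold dilutions from 3 mM, plus single 100 and 300 μM injections, at 50 μL/min: 30 s association, 60 s dissociation. Response was read 10 s before association ended, reference-subtracted and MW-normalised. Glycine pH 1.7 regenerated the chip; chlorpromazine served as surface control. Runs were done ≥3 times.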

human AGP [5] = test: Fluorometric probe displacement assay; settings: for displacement of BODIPY-PL2 from AGP: probe BODIPY-PL2
human AGP [6] = test: in vitro; settings: pH 7.4
human AGP [7] = test: Fluorometric assay: direct titration of fluorescent probe into AGP; settings: for binding to AGP by direct fluorometric titration: emission did not plateau where seen, no Kd derived
human AGP [8] = test: in vitro; settings: pH 7.4, Ki
[9] = cited from earlier work; remark: listed apart in the source
[10] = rats; cited from earlier work
[11] = system: human α-1-acid glycoprotein (AGP); test: Fluorometric probe displacement assay; settings: human

Compound: Polymyxin B [PmB]
Kd (human AGP [1]; read-out: Kd, delipidated AGP, delipidated sample): 210 µM | Kd (human AGP [1]; read-out: Kd, non-delipidated AGP, non-delipidated sample): 103 µM | bound to plasma [2]: over 50% | plasma protein binding, critically ill septic patients ([3]; critically ill septic patients): more than 90% | plasma protein binding, healthy subjects ([3]; healthy subjects): around 56% | SPR binding response at single concentrations (human AGP [4]): highest response | displacement of BODIPY-PL2 from AGP (human AGP [5]): unable to produce any discernible displacement | Ki (human AGP [5]; read-out: Ki values (text summary over probes), titration of probe-AGP solutions): > 200 µM | Ki (human AGP [5]; read-out: Ki, displacement of ANS, probe ANS, 20°C, mean ± SE, n = 3 unless otherwise indicated, ND = not detected): 225 ± 49 µM

Kd at 2 min (human AGP [6]): 0.91 ± 0.2 µM
Compound: CCN(CC)c1ccc2nc3c4ccccc4c(=O)cc-3oc2c1 [NR, Nile Red]

binding to AGP by direct fluorometric titration (human AGP [7]): weak AGP affinity
Compound: [Dansyl-Lys]^1 polymyxin B3 [[Dansyl-Lys^1]PmB3]

binding to AGP by direct fluorometric titration (human AGP [7]): no fluorescence emission observed
Compound: CCCCCCCCCCCCCCCC(=O)OC[C@H](COP(=O)(O)OCCNC(=O)CCc1ccc2n1[B-](F)(F)[N+]1=C(C)C=C(C)C1=C2)OC(=O)CCCCCCCCCCCCCCC.CCN(CC)CC [BODIPY-PL1, N-(4,4-difluoro-5,7-dimethyl-4-bora-3a,4a-diaza-s-indacene-3-propionyl)-1,2-dihexa-decanoyl-sn-glycero-3-phosphoethanolamine, triethylammonium salt]

Ki at 2 min (human AGP [8]; displacement of ANS): 0.14 ± 0.01 µM | Ki at 2 min (human AGP [8]; displacement of AO): 2.8 ± 0.2 µM | Ki at 2 min (human AGP [8]; displacement of NR): 0.67 ± 0.05 µM | displacement of BODIPY-PL2 from AGP (human AGP [5]): able to compete with BODIPY-PL2
Compound: CN(C)CCCN1c2ccccc2Sc2ccc(Cl)cc21 [Chlorpromazine]

binding affinity for AGP by ITC (human AGP [1]): no detectable binding affinity | SPR binding response at single concentrations (human AGP [4]): very poor responses | concentration dependence of SPR binding (human AGP [4]; concentration series 3 mM to 1.3 μM): not concentration dependent | ability to displace the probes (human AGP [5]; ANS, Auramine O, Nile Red): no ability to displace any of the probes
Compound: colistin methanesulfonate [CMS]

binding affinity for AGP by ITC (human AGP [1]): no detectable binding affinity | SPR binding response at single concentrations (human AGP [4]): very poor responses
Compound: Colistin nona-peptide [colistin NP]

Kd at 2 min (human AGP [7]; human, pH 7.4): 0.87 ± 0.07 µM
Compound: O=S(=O)(O)c1cccc2cccc(Nc3ccccc3)c12 [ANS, 1-anilino-8-naphthalene sulfonic acid]

binding to AGP by direct fluorometric titration (human AGP [7]): apparent weak affinity
Compound: 2-(4,4-difluoro-5-methyl-4-bora-3a,4a-diaza-s-indacene-3-dodecanoyl)-1-hexadecanoyl-sn-glycero-3-phosphocholine [BODIPY-PL2]

Compound: CC[C@H](C)CCCCC(=O)N[C@@H](CCN)C(=O)N[C@H](C(=O)N[C@@H](CCN)C(=O)N[C@H]1CCNC(=O)[C@H]([C@@H](C)O)NC(=O)[C@H](CCN)NC(=O)[C@H](CCN)NC(=O)[C@H](CC(C)C)NC(=O)[C@@H](CC(C)C)NC(=O)[C@H](CCN)NC1=O)[C@@H](C)O [Colistin, colistin] (X1-[Dab]T[Dab][Dab][Dab][dL]L[Dab][Dab]T; lactam 4-C (inferred); N-terminus assumed)
bound to plasma [2]: over 50% | level of plasma protein binding in neutropenic infected mice compared to healthy mice [9]: greater | plasma protein binding [10]: 55–57% | Ki ([11]; Ki values (text summary over probes), titration of probe-AGP solutions): > 200 µM | Ki ([11]; Ki, displacement of ANS, probe ANS, 20°C, mean ± SE, n = 3 unless otherwise indicated, ND = not detected): 351 ± 188 µM | displacement of BODIPY-PL2 from AGP (human AGP [5]): unable to produce any discernible displacement
